The values that follow come from ChEMBL document CHEMBL3632601, “Actinoramide A Identified as a Potent Antimalarial from Titration-Based Screening of Marine Natural Product Extracts” (J Nat Prod, 2015).

As a reminder, the EC50 is the concentration that produces a half-maximal response. Read a low EC50 as a more potent agent.

Data set [1] concerns Plasmodium falciparum. The experiment in a line: Antiplasmodial activity against Plasmodium falciparum HB3 after 72 hrs by SYBR green DNA-staining parasite viability assay. It counts as functional, organism-based. In a few lines:
(§1)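 Intra-erythrocytic P. falciparum growth in 1536-well format. Infected RBCs at 0.3% parasitemia and 2.5% hematocrit (final) were exposed to compound at 37 °C, 5% CO2, for 72 h. Lysis buffer was added (Tris-HCl, EDTA, saponin, Triton X-100, SYBR Green I), followed by overnight incubation in the dark at 22–24 °C. Fluorescence read at 485/535 nm. Artemisinin and mefloquine served as positive controls, DMSO as negative. EC50 from curve fits, duplicate titrations.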

A further data set relates to HEK293. The experiment in a line: Cytotoxicity against human HEK293 cells after 72 hrs by CellTiter-Glo assay. The conditions noted are these: hek293, 72 h. (Cellular ATP, detected with luciferase, serves as a proxy for viable cell number.)
In data set [2] the test system is Plasmodium falciparum. The experiment in a line: Antiplasmodial activity against Plasmodium falciparum GB4 after 72 hrs by SYBR green DNA-staining parasite viability assay. It counts as functional, organism-based. The essentials: as §1
For data set [3], the system named is Plasmodium falciparum. The data set is described as follows: Antiplasmodial activity against Plasmodium falciparum cp250 after 72 hrs by SYBR green DNA-staining parasite viability assay. In kind it is functional, organism-based. The essentials: as §1
Data set [4] concerns Plasmodium falciparum. The experiment in a line: Antiplasmodial activity against Plasmodium falciparum 7G8 after 72 hrs by SYBR green DNA-staining parasite viability assay. It counts as functional, organism-based. The essentials: as §1
For the next data set, the system named is HepG2. The data set is described as follows: Cytotoxicity against human HepG2 cells after 72 hrs by CellTiter-Glo assay. The conditions noted are these: hepg2, 72 h.
In data set [5] the test system is Plasmodium falciparum. The experiment in a line: Antiplasmodial activity against Plasmodium falciparum Dd2 after 72 hrs by SYBR green DNA-staining parasite viability assay. In kind it is functional, organism-based. In a few lines: as §1
A further data set relates to Jurkat. The experiment in a line: Cytotoxicity against human Jurkat cells after 72 hrs by SYBR Green viability assay. It counts as cell-based.
Data set [6] deals with Plasmodium falciparum. The experiment in a line: Inhibition of aspartyl protease activity of plasmepsin in Plasmodium falciparum extracts using EDANSCOCH2CH2CO-ALERMFLSFP-Dap(DABCYL)OH as substrate after 15 mins by fluorescence assay. The essentials: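 Saponin-treated, RBC-depleted P. falciparum extract (plasmepsin pellet, 0.16% final) in 100 mM sodium acetate pH 5.0, 20% glycerol. Compound pin-transferred, then 15 min preincubation with enzyme. EDANS-DABCYL Plasmepsin II substrate added at 5 or 10 μM final, under KM conditions. Fluorescence (ex 336/em 490 nm) read over 3 h. EC50 calculated from plotted data.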

The source made the active and inactive calls. The calls are words filed in the database; no cut-off is given here.

In the case of `COCC(=O)N[C@@H](C(=O)N1NCCC[C@H]1C(=O)N[C@@H](Cc1ccccc1)[C@@H](O)[C@H](C)C(=O)N[C@H]1CCNC1=O)[C@H](O)C(C)C`, the outcome in the data set with Plasmodium falciparum [1], with Plasmodium falciparum [2], in the data set on Plasmodium falciparum [3], in the data set on Plasmodium falciparum [4] and in the data set with Plasmodium falciparum [5] was Active. Besides, the Activity result in the data set with HEK293 and in the data set on HepG2 was “Non-toxic” in each case.
Consider `COCC(=O)N[C@@H](C(=O)N1N=CCC[C@H]1C(=O)N[C@@H](Cc1ccccc1)[C@@H](O)[C@H](C)C(=O)N[C@H]1CCN(C(N)=O)C1=O)[C@H](O)C(C)C`, for which the outcome with Plasmodium falciparum [1], in the data set on Plasmodium falciparum [2], in the data set with Plasmodium falciparum [3], with Plasmodium falciparum [4] and in the data set on Plasmodium falciparum [5] was Active. The Activity entry in the data set on HEK293 and in the data set on HepG2 was “Non-toxic” throughout.
For the molecule `COCC(=O)N[C@@H](C(=O)N1NCCC[C@H]1C(=O)N[C@@H](Cc1ccccc1)[C@@H](O)[C@H](C)C(=O)N[C@H]1CCN(C(C)=O)C1=O)[C@H](O)C(C)C`, the outcome with Plasmodium falciparum [1], in the data set with Plasmodium falciparum [2], in the data set with Plasmodium falciparum [3], with Plasmodium falciparum [4] and in the data set on Plasmodium falciparum [5] was Active. Moreover, the Activity result in the data set on HEK293 and in the data set on HepG2 was “Non-toxic” each time.
Take `COCC(=O)N[C@@H](C(=O)N1NCCC[C@H]1C(=O)N[C@@H](Cc1ccccc1)[C@@H](O)[C@H](C)C(=O)N[C@H]1CCC(=O)NC1=O)[C@H](O)C(C)C`: the EC50 in the data set with Jurkat came out at 30 µM. Also, the Activity entry with HEK293 and in the data set on HepG2 was “Non-toxic” in each case.
With `COCC(=O)N[C@@H](C(=O)N1NCCC[C@H]1C(=O)N[C@@H](Cc1ccccc1)[C@@H](O)[C@H](C)C(=O)N[C@H]1CCN(C(N)=O)C1=O)[C@H](O)C(C)C`, the EC50 worked out at 90 µM with Jurkat; 200 nM in the data set on Plasmodium falciparum [1] (HB3, 72 h); 200 nM in the data set with Plasmodium falciparum [2] (GB4, 72 h); 200 nM in the data set with Plasmodium falciparum [3] (cp250, 72 h); 200 nM with Plasmodium falciparum [4] (7G8, 72 h); 200 nM in the data set on Plasmodium falciparum [5] (Dd2, 72 h). In addition, in the data set on Plasmodium falciparum [6], the inhibition entry was “inactive”. The Activity result with HEK293 and with HepG2 was “Non-toxic” throughout.
For `COCC(=O)N[C@@H](C(=O)N1NCCC[C@H]1C(=O)N[C@@H](Cc1ccccc1)[C@@H](O)[C@H](C)C(=O)NC1CNC(=O)NC1=O)[C@H](O)C(C)C` (some centres not stated), the outcome in the data set with Plasmodium falciparum [1], in the data set with Plasmodium falciparum [2], with Plasmodium falciparum [3], with Plasmodium falciparum [4] and with Plasmodium falciparum [5] was inactive. The Activity result with HEK293 and with HepG2 was “Non-toxic” in each case.
Take `COCC(=O)N[C@@H](C(=O)N1NCCC[C@H]1C(=O)N[C@@H](Cc1ccccc1)[C@@H](O)[C@H](C)C(=O)N[C@@H]1CCN(C(N)=O)C1=O)[C@H](O)C(C)C`: the outcome in the data set on Plasmodium falciparum [1], in the data set with Plasmodium falciparum [2], with Plasmodium falciparum [3], with Plasmodium falciparum [4] and with Plasmodium falciparum [5] was Active. In addition, the Activity entry in the data set with HEK293 and in the data set with HepG2 was “Non-toxic” in each case.
